In ChEMBL document CHEMBL4014350, “Alkoxyurea-Based Histone Deacetylase Inhibitors Increase Cisplatin Potency in Chemoresistant Cancer Cell Lines” (J Med Chem, 2017) one finds CI, IC50 and Ratio IC50 data, which are given here for 3 compounds.

One may read the IC50 as the concentration needed to halve the response being measured.

In test [1] the target is T1, Histone deacetylase 1/6 (Homo sapiens) (UniProt Q13547+Q9UBN7). In words: Inhibition of HDAC1/HDAC6 in human Cal27CisR cells assessed as potentiation of 5 uM cisplatin-induced cytotoxicity by measuring combination index at 600 uM preincubated for 48 hrs followed by cisplatin treatment measured after 72 hrs by MTT assay. Type of test: cell-based. In short, it runs like this: (§1)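 Cal27 and cisplatin-resistant Cal27CisR cells were preincubated with the HDAC inhibitor for 48 h, then given cisplatin in combination. Viability was read by MTT after 72 h. The combination index was computed by the Chou–Talalay method: CI > 1 is antagonism, CI = 1 is additive, and CI < 0.9 is synergism. Points with fraction affected below 0.20 were flagged.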
(Tetrazolium assays rely on reduction of a dye to a coloured formazan, in cell work by metabolically active cells.)

Test [2] addresses T1, Histone deacetylase 1/6 (Homo sapiens). Description: Inhibition of HDAC1/HDAC6 in human Cal27CisR cells assessed as potentiation of 3.16 uM cisplatin-induced cytotoxicity by measuring combination index at 700 nM preincubated for 48 hrs followed by cisplatin treatment measured after 72 hrs by MTT assay.
Test [3] deals with ONS-76. In words: Antiproliferative activity against human ONS76 cells after 72 hrs by Celltiter-Glo assay. Conditions: ONS-76, 72 h. Type of test: functional, cell-based. Background: In ATP-based viability assays light output follows the ATP content of the culture.
The test system of test [4] is CAL-27. In words: Potentiation of 0.5 uM cisplatin-induced cytotoxicity against human CAL27 cells assessed as decrease in cell viability measuring combination index at 600 uM preincubated for 48 hrs followed by cisplatin treatment measured after 72 hrs by MTT assay. Type of test: functional. Conditions: in the assay text read “at 600 nM” for “at 600 uM”. An outline of the steps: as §1

In test [5] the target is T1, Histone deacetylase 1/6 (Homo sapiens). In words: Inhibition of HDAC1/HDAC6 in human Cal27CisR cells assessed as potentiation of 1 uM cisplatin-induced cytotoxicity by measuring combination index at 500 nM preincubated for 48 hrs followed by cisplatin treatment measured after 72 hrs by MTT assay.
Test [6] deals with CAL-27. In words: Potentiation of 1 uM cisplatin-induced cytotoxicity against human CAL27 cells assessed as decrease in cell viability by measuring combination index at 800 uM preincubated for 48 hrs followed by cisplatin treatment measured after 72 hrs by MTT assay. It counts as functional. In short, it runs like this:
(§2)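 HDAC inhibitor was added 48 h before cisplatin, then cells were exposed to cisplatin for 72 h and viability was read by MTT assay. Combination index was computed by the Chou–Talalay method: CI > 1 is antagonism, CI = 1 additive, CI < 0.9 synergism. Points with fraction affected below 0.20 were flagged.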

Test [7] in a line: Inhibition of HDAC in human A2780CisR cells using Boc-Lys(epsilon-Ac)-AMC as substrate preincubated for 18 hrs followed by substrate addition measured after 3 hrs by fluorescence assay. It counts as cell-based.
The target in test [8] is T1, Histone deacetylase 1/6 (Homo sapiens). Description: Inhibition of HDAC1/HDAC6 in human Cal27CisR cells assessed as potentiation of 3.16 uM cisplatin-induced cytotoxicity by measuring combination index at 500 nM preincubated for 48 hrs followed by cisplatin treatment measured after 72 hrs by MTT assay.
The species named for test [9] is Homo sapiens. In words: Selectivity index, ratio of IC50 for human recombinant HDAC8 to IC50 for full length human recombinant N-terminal GST-tagged HDAC6 expressed in baculovirus infected sf9 cells. In short, it runs like this: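 Ratio of isolated-enzyme IC50 values. HDAC1, HDAC6 and HDAC8 IC50s were each the mean ± SD of three independent experiments.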
The target in test [10] is T1, Histone deacetylase 1/6 (Homo sapiens). In words: Inhibition of HDAC1/HDAC6 in human Cal27CisR cells assessed as potentiation of 5 uM cisplatin-induced cytotoxicity by measuring combination index at 800 uM preincubated for 48 hrs followed by cisplatin treatment measured after 72 hrs by MTT assay. It counts as cell-based. An outline of the steps: as §1
The species named for test [11] is Homo sapiens. Description: Selectivity ratio of IC50 for recombinant human N-terminal GST-tagged/C-terminal His-tagged HDAC4 to IC50 for full length human recombinant N-terminal GST-tagged HDAC6 expressed in baculovirus infected sf9 cells. An outline of the steps: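 Ratio of isolated-enzyme IC50 values. The HDAC4 IC50 was determined in duplicate by an external contract service. The HDAC6 IC50 was the mean ± SD of three independent experiments.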

Test [12] deals with T1, Histone deacetylase 1/6 (Homo sapiens). In words: Inhibition of HDAC1/HDAC6 in human Cal27CisR cells assessed as potentiation of 20 uM cisplatin-induced cytotoxicity by measuring combination index at 800 nM preincubated for 48 hrs followed by cisplatin treatment measured after 72 hrs by MTT assay.
The test system of test [13] is CAL-27. Description: Potentiation of 5 uM cisplatin-induced cytotoxicity against human CAL27 cells assessed as decrease in cell viability by measuring combination index at 500 uM preincubated for 48 hrs followed by cisplatin treatment measured after 72 hrs by MTT assay. Conditions: in the assay text read “at 500 nM” for “at 500 uM”. Type of test: functional. An outline of the steps:
as §2

The target in test [14] is T1, Histone deacetylase 1/6 (Homo sapiens). Description: Inhibition of HDAC1/HDAC6 in human Cal27CisR cells assessed as potentiation of 1 uM cisplatin-induced cytotoxicity by measuring combination index at 700 uM preincubated for 48 hrs followed by cisplatin treatment measured after 72 hrs by MTT assay. It counts as cell-based. An outline of the steps: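 Cal27CisR cells preincubated 48 h with the HDAC inhibitor, then exposed to cisplatin for 72 h. Viability read by MTT. Combination index calculated by the Chou–Talalay method: CI > 1 antagonism, CI = 1 additive, CI < 0.9 synergism. Points with fraction affected below 0.20 are flagged. Values are the mean of three experiments.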

The target is the same in test [15]. Description: Inhibition of HDAC1/HDAC6 in human Cal27CisR cells assessed as potentiation of 10 uM cisplatin-induced cytotoxicity by measuring combination index at 500 nM preincubated for 48 hrs followed by cisplatin treatment measured after 72 hrs by MTT assay.
Test [16] deals with CAL-27. Description: Potentiation of 1 uM cisplatin-induced cytotoxicity against human CAL27 cells assessed as decrease in cell viability by measuring combination index at 600 uM preincubated for 48 hrs followed by cisplatin treatment measured after 72 hrs by MTT assay. Type of test: functional. An outline of the steps:
as §2

Test [17] addresses Histone deacetylase 4 (Homo sapiens, UniProt P56524). Description: Inhibition of recombinant human N-terminal GST-tagged/C-terminal His-tagged HDAC4 expressed in insect cells using Boc-K(Ac)-AMC as substrate by fluorescence assay.
The target in test [18] is T1, Histone deacetylase 1/6 (Homo sapiens). Description: Inhibition of HDAC1/HDAC6 in human Cal27CisR cells assessed as potentiation of 3.16 uM cisplatin-induced cytotoxicity by measuring combination index at 600 nM preincubated for 48 hrs followed by cisplatin treatment measured after 72 hrs by MTT assay.
Test [19] shares this target. Description: Inhibition of HDAC1/HDAC6 in human Cal27CisR cells assessed as potentiation of 3.16 uM cisplatin-induced cytotoxicity by measuring combination index at 800 nM preincubated for 48 hrs followed by cisplatin treatment measured after 72 hrs by MTT assay.

Structures are written as SMILES.

T1 sequence (Q13547 whole entry, looked up): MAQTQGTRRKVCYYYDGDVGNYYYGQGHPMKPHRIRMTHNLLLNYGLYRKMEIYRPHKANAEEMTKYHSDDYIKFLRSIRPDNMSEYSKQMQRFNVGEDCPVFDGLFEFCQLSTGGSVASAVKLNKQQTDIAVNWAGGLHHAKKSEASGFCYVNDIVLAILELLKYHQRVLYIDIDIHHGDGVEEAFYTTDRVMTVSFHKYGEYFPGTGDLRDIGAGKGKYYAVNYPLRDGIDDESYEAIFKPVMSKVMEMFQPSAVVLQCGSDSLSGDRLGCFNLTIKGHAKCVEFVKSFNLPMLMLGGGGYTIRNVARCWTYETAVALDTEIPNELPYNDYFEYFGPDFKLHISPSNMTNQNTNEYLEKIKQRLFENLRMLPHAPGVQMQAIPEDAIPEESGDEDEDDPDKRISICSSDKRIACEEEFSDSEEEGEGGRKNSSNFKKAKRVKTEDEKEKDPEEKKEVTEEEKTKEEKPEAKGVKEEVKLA
T1 sequence (Q9UBN7 whole entry, looked up): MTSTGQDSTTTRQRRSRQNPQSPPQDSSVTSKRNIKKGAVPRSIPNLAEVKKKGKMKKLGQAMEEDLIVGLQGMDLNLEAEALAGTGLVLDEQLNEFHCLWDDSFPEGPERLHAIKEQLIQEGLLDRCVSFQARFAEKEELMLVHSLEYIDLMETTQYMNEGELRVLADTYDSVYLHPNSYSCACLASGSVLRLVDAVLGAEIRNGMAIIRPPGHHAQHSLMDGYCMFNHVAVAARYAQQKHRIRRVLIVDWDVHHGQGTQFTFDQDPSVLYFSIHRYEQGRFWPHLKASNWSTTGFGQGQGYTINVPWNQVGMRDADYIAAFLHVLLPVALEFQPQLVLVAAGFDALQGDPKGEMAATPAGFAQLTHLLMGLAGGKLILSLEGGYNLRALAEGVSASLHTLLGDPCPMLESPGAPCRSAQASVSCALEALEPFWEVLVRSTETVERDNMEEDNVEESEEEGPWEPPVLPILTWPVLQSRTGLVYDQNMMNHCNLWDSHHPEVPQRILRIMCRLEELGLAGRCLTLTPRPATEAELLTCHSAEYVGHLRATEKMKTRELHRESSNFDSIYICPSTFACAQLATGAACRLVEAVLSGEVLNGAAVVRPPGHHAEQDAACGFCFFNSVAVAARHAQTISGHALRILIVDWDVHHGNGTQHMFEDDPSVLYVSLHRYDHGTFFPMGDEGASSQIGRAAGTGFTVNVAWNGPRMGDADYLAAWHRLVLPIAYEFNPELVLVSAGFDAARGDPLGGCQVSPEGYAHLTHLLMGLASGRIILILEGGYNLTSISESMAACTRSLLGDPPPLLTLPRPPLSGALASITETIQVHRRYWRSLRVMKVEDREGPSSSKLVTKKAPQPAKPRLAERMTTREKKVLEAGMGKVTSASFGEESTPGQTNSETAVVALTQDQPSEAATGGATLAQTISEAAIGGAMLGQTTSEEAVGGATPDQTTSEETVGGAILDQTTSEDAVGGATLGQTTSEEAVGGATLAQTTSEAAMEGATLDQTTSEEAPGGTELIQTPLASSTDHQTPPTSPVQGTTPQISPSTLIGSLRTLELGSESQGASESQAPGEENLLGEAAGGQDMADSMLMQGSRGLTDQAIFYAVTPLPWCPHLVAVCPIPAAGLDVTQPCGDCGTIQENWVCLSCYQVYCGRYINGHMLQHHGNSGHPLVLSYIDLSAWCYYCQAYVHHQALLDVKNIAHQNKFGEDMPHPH
Histone deacetylase 4, sequence (P56524 whole entry): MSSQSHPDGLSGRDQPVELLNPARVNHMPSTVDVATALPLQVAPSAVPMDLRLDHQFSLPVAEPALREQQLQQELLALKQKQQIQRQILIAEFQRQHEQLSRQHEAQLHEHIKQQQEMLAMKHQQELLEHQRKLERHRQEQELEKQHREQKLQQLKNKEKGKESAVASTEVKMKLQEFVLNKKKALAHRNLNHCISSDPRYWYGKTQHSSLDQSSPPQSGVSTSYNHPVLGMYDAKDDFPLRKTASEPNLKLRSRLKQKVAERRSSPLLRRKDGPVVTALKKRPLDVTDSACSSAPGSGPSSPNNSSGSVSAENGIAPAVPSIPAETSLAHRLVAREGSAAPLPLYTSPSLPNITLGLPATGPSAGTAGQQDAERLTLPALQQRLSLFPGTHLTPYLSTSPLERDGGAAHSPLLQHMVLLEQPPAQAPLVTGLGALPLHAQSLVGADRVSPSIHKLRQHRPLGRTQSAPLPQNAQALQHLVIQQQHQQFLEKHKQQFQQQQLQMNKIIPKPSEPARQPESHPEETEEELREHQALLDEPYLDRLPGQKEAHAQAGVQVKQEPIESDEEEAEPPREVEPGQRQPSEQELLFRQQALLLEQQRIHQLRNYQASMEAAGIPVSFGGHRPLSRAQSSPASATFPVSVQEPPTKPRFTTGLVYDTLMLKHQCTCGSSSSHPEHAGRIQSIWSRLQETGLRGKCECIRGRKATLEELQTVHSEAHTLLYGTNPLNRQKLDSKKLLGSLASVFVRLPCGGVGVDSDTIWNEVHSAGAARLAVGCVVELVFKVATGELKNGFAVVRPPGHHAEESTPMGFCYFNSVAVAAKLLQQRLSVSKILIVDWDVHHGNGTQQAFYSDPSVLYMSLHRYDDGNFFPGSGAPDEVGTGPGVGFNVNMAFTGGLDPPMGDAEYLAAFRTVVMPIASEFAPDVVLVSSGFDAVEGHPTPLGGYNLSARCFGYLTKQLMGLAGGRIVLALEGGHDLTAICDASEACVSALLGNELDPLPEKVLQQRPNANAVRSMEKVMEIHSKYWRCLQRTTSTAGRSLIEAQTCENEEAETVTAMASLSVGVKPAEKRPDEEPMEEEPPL

In the case of `COc1cc(NC(=O)NOCCCCCC(=O)NO)c2nc(OC)cc(C)c2c1`, the CI came out at 0.2 in [1]; 0.28 in test [2]; 0.66 in test [4]; 0.56 in test [5]; 0.69 in test [6]; 0.26 in test [8]. For the same compound, the CI in [10] is 0.26; in test [12], 0.21; in [13], 0.43; in [14] it was under 0.2; in [15] it was 0.16; in [16], 0.53. For the same compound, the CI in [18] turned out to be 0.24; in [19] it was 0.29. For the same compound, the values for the IC50 in [3], in test [7] and in test [17] were 650 nM, 500 nM and over 10000 nM, respectively. Besides, the values for the Ratio IC50 in test [9] and in test [11] were 550 and over 3500, respectively.
As to `COc1cc(NC(=O)NOCCCCCC(=O)NO)c2nccc(C)c2c1`, the CI in test [1] is 0.25; in test [2], 0.28; in [4], 0.58; in [5] it was under 0.2; in [6], 0.41; in [8], 0.71. Moreover, the CI in [10] is 0.23; in [12] it was 0.28; in test [13] it was 0.29; in test [14], under 0.2; in [15], 0.25; in [16], 0.37. In addition, the CI is 0.51 in test [18] and 0.26 in test [19]. In addition, the IC50 in test [3] was 590 nM; in [7], 400 nM; in test [17], over 10000 nM. The values for the Ratio IC50 in test [9] and in test [11] were over 100 and over 3500, respectively.
For `COc1cc(NC(=O)NOCCCCCC(=O)NO)c2ncccc2c1`, the CI in test [1] is 0.6; in test [2], 0.56; in test [4], 0.77; in test [5] it was under 0.2; in [6] it was 0.56; in [8] it was under 0.2. Besides, the CI in test [10] is 0.37; in test [12] it was 0.37; in test [13], 0.35; in [14], under 0.2; in test [15], 0.36; in [16] it was 0.57. Further, the CI is under 0.2 in [18] and 0.51 in test [19]. In addition, the figures for the IC50 in [3], in [7] and in [17] were 2670 nM, 500 nM and over 10000 nM, respectively. Also, the Ratio IC50 in test [9] was over 100; in test [11], over 3500.
